In paper PMC3313018 (Cancer Chemotherapy and Pharmacology, 2011):
“Also recorded” adds a separate entry of the source. Where two headings read alike, the source gives them in different places. Marks after values point to notes of the source that are not given here.

Experiments:
[1] = test system: Japanese patients with advanced solid tumors; test: Phase I safety and tolerability: DLTs and adverse events; type: in vivo; conditions: for DLTs / n/N, No. of patients with DLT/No. of patients at the dose level: Cycle 1
Summary of the method: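 Open-label, single-centre 3+3 escalation, 20 then 40 mg orally (single dose Day 1, then daily 5 days/week from Day 8). DLT window was the first 28-day cycle, counting drug-related Grade 4 neutropenia >5 days, febrile (>38.5°C) Grade 3–4 neutropenia, Grade 4 thrombocytopenia, and Grade 3–4 non-haematologic toxicity with exceptions. Adverse events graded by CTCAE v3.0 over all cycles. Dose intensity <75% excluded from DLT evaluation.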

[2] = Whole blood and plasma pharmacokinetics; type: in vivo, Japanese patients
Summary of the method: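 Cycle 1, oral 20 or 40 mg. Whole blood and plasma sampled predose and 0.5–168 h after the Day 1 dose, predose on Days 15, 18, 22 and 23, and predose to 24 h on Day 26; assayed by HPLC-MS/MS. Tmax, Cmax and Ctrough taken by inspection. […] Accumulation (Day 26/Day 1) from a linear mixed effects model on ln values.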

[3] = test system: metastatic or locally advanced solid tumors; test: Antitumor activity by RECIST version 1.0; type: in vivo, Japanese patients
Summary of the method: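 Exploratory tumour assessment by RECIST v1.0 in refractory metastatic or locally advanced solid tumours. Oral 20 or 40 mg: single dose Day 1, washout ≥6 days, then once daily 5 days on/2 days off on Days 8–28 as inpatients. Later 21-day cycles at 5 days a week until progression or unacceptable toxicity.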

[4] = test system: non-Japanese patients with refractory or advanced solid cancer; conditions: cited from earlier work; for Maximum tolerated dose (MTD): non-Japanese patients ref 10–13
sarcoma = conditions: Phase III sarcoma maintenance study, P = 0.0001, stratified log-rank ref 24; cited from earlier work
mTOR = conditions: in vitro ref 8; cited from earlier work
human tumor cell lines = conditions: in vitro ref 8; cited from earlier work
[5] = All patients (n = 13), all cycles
[6] = all patients (n = 13), all cycles

CO[C@H]1C[C@@H]2CC[C@@H](C)[C@@](O)(O2)C(=O)C(=O)N2CCCC[C@H]2C(=O)O[C@H]([C@H](C)C[C@@H]2CC[C@@H](OP(C)(C)=O)[C@H](OC)C2)CC(=O)[C@H](C)/C=C(\C)[C@@H](O)[C@@H](OC)C(=O)[C@H](C)C[C@H](C)/C=C/C=C/C=C/1C [ridaforolimus, Ridaforolimus]
Anorexia, drug-related adverse event, Grades 1–2, no. of patients ([1]; 20 mg (n = 7), all cycles): 2 | Constipation, drug-related adverse event, Grades 1–2, no. of patients ([1]; 20 mg (n = 7), all cycles): 3 | Fatigue, drug-related adverse event, Grades 1–2, no. of patients ([1]; 20 mg (n = 7), all cycles): 1 | Hypercholesterolemia, drug-related adverse event, Grades 1–2, no. of patients ([1]; 20 mg (n = 7), all cycles): 3 | Hyperglycemia, drug-related adverse event, Grades 1–2, no. of patients ([1]; 20 mg (n = 7), all cycles): 2 | Hypertriglyceridemia, drug-related adverse event, Grades 1–2, no. of patients ([1]; 20 mg (n = 7), all cycles): 5 | Hypoalbuminemia, drug-related adverse event, Grades 1–2, no. of patients ([1]; 20 mg (n = 7), all cycles): 2 | Interstitial pneumonitis, drug-related adverse event, Grades 1–2, no. of patients ([1]; 20 mg (n = 7), all cycles): 1 | Interstitial pneumonitis, drug-related adverse event, Grades 3–4, no. of patients ([1]; 20 mg (n = 7), all cycles): 0 | Leukopenia, drug-related adverse event, Grades 1–2, no. of patients ([1]; 20 mg (n = 7), all cycles): 1 | Leukopenia, drug-related adverse event, Grades 3–4, no. of patients ([1]; 20 mg (n = 7), all cycles): 1 | Neutropenia, drug-related adverse event, Grades 1–2, no. of patients ([1]; 20 mg (n = 7), all cycles): 1 | Neutropenia, drug-related adverse event, Grades 3–4, no. of patients ([1]; 20 mg (n = 7), all cycles): 2 | Proteinuria, drug-related adverse event, Grades 1–2, no. of patients ([1]; 20 mg (n = 7), all cycles): 3 | Stomatitis, drug-related adverse event, Grades 3–4, no. of patients ([1]; 20 mg (n = 7), all cycles): 1 | Thrombocytopenia, drug-related adverse event, Grades 1–2, no. of patients ([1]; 20 mg (n = 7), all cycles): 2 | Anemia, drug-related adverse event, Grades 1–2, no. of patients ([1]; 40 mg (n = 6), all cycles): 3 | Anemia, drug-related adverse event, Grades 3–4, no. of patients ([1]; 40 mg (n = 6), all cycles): 3 | Anorexia, drug-related adverse event, Grades 1–2, no. of patients ([1]; 40 mg (n = 6), all cycles): 2 | Anorexia, drug-related adverse event, Grades 3–4, no. of patients ([1]; 40 mg (n = 6), all cycles): 1 | Constipation, drug-related adverse event, Grades 1–2, no. of patients ([1]; 40 mg (n = 6), all cycles): 1 | Fatigue, drug-related adverse event, Grades 1–2, no. of patients ([1]; 40 mg (n = 6), all cycles): 3 | Hypercholesterolemia, drug-related adverse event, Grades 1–2, no. of patients ([1]; 40 mg (n = 6), all cycles): 3 | Hyperglycemia, drug-related adverse event, Grades 1–2, no. of patients ([1]; 40 mg (n = 6), all cycles): 2 | Hyperglycemia, drug-related adverse event, Grades 3–4, no. of patients ([1]; 40 mg (n = 6), all cycles): 1 | Hypertriglyceridemia, drug-related adverse event, Grades 1–2, no. of patients ([1]; 40 mg (n = 6), all cycles): 4 | Hypoalbuminemia, drug-related adverse event, Grades 1–2, no. of patients ([1]; 40 mg (n = 6), all cycles): 3 | Interstitial pneumonitis, drug-related adverse event, Grades 1–2, no. of patients ([1]; 40 mg (n = 6), all cycles): 3 | Interstitial pneumonitis, drug-related adverse event, Grades 3–4, no. of patients ([1]; 40 mg (n = 6), all cycles): 0 | Leukopenia, drug-related adverse event, Grades 1–2, no. of patients ([1]; 40 mg (n = 6), all cycles): 2 | Loss of body weight, drug-related adverse event, Grades 1–2, no. of patients ([1]; 40 mg (n = 6), all cycles): 4 | Neutropenia, drug-related adverse event, Grades 1–2, no. of patients ([1]; 40 mg (n = 6), all cycles): 1 | Proteinuria, drug-related adverse event, Grades 1–2, no. of patients ([1]; 40 mg (n = 6), all cycles): 3 | Rash, drug-related adverse event, Grades 1–2, no. of patients ([1]; 40 mg (n = 6), all cycles): 2 | Rash, drug-related adverse event, Grades 3–4, no. of patients ([1]; 40 mg (n = 6), all cycles): 1 | Stomatitis, drug-related adverse event, Grades 1–2, no. of patients ([1]; 40 mg (n = 6), all cycles): 6 | Thrombocytopenia, drug-related adverse event, Grades 1–2, no. of patients ([1]; 40 mg (n = 6), all cycles): 3 | Median time until the onset of stomatitis ([1]; 13 patients): 11 days | Number of patients who discontinued treatment because of adverse events ([1]; 13 patients): Six patients | Number of patients with stomatitis ([1]; 13 patients enrolled): 13 | Number of patients with grade 1 drug-induced interstitial pneumonitis ([1]; 13 patients, 20 and 40 mg): Four patients | Number of patients with dose-limiting toxicities ([1]; 20 and 40 mg, first cycle): Two patients | Anemia, drug-related adverse event, Grades 3–4, no. of patients [1, 5]: 4 | Anorexia, drug-related adverse event, Grades 1–2, no. of patients [1, 5]: 4 | Anorexia, drug-related adverse event, Grades 3–4, no. of patients [1, 5]: 1 | Constipation, drug-related adverse event, Grades 1–2, no. of patients [1, 5]: 4 | Fatigue, drug-related adverse event, Grades 1–2, no. of patients [1, 5]: 4 | Hypercholesterolemia, drug-related adverse event, Grades 1–2, no. of patients [1, 5]: 6 | Hyperglycemia, drug-related adverse event, Grades 1–2, no. of patients [1, 5]: 4 | Hyperglycemia, drug-related adverse event, Grades 3–4, no. of patients [1, 5]: 1 | Hypertriglyceridemia, drug-related adverse event, Grades 1–2, no. of patients [1, 5]: 9 | Hypoalbuminemia, drug-related adverse event, Grades 1–2, no. of patients [1, 5]: 5 | Interstitial pneumonitis, drug-related adverse event, Grades 1–2, no. of patients [1, 5]: 4 | Interstitial pneumonitis, drug-related adverse event, Grades 3–4, no. of patients [1, 5]: 0 | Leukopenia, drug-related adverse event, Grades 1–2, no. of patients [1, 5]: 3 | Leukopenia, drug-related adverse event, Grades 3–4, no. of patients [1, 5]: 1 | Loss of body weight, drug-related adverse event, Grades 1–2, no. of patients [1, 5]: 4 | Neutropenia, drug-related adverse event, Grades 1–2, no. of patients [1, 5]: 2 | Neutropenia, drug-related adverse event, Grades 3–4, no. of patients [1, 5]: 2 | Proteinuria, drug-related adverse event, Grades 1–2, no. of patients [1, 5]: 6 | Rash, drug-related adverse event, Grades 3–4, no. of patients [1, 5]: 1 | Stomatitis, drug-related adverse event, Grades 3–4, no. of patients [1, 5]: 1 | Thrombocytopenia, drug-related adverse event, Grades 1–2, no. of patients [1, 5]: 5 | Time to onset of DLT ([1]; Grade 3 anorexia, 40 mg): 23 days | Time to onset of DLT ([1]; Grade 3 stomatitis, 20 mg): 8 days | Time to onset of DLT ([1]; Grade 3 vomiting, 40 mg): 23 days | DLTs ([1]; Level 1, 20 mg): Grade 3 stomatitis | n/N, No. of patients with DLT/No. of patients at the dose level ([1]; Level 1, 20 mg): 1/6^b | DLTs ([1]; Level 2, 40 mg): Grade 3 anorexia; also recorded: Grade 3 vomiting | n/N, No. of patients with DLT/No. of patients at the dose level ([1]; Level 2, 40 mg): 1/6 | Incidence of hypercholesterolemia related to treatment [1, 6]: 46.2% | Incidence of hypertriglyceridemia related to treatment [1, 6]: 69.2% | Incidence of leucopenia [1, 6]: 30.8% | Incidence of neutropenia [1, 6]: 30.8% | Incidence of proteinuria related to treatment [1, 6]: 46.2% | Incidence of skin rash related to treatment [1, 6]: 61.5% | Incidence of stomatitis related to treatment [1, 6]: 100% | Incidence of thrombocytopenia [1, 6]: 38.5% | Patients requiring a dose reduction ([1]; dose level 2 (40 mg)): None | Interstitial pneumonitis among patients with other cancer types ([1]; eight patients with other cancer types): three cases occurred among eight patients | Interstitial pneumonitis among NSCLC patients ([1]; five patients with NSCLC): one of these five NSCLC patients | Time of occurrence of interstitial pneumonitis after the start of treatment ([1]; four patients): 2–5 months | Tolerability, in words ([1]; oral, once daily 5 days a week): well tolerated up to a dose of 40 mg | Time whole blood concentration was below the quantitation limit (<0.2 ng/mL) ([2]; Day 1, after administration of 20 mg): 2 to 4 h | Time whole blood concentration was below the quantitation limit (<0.2 ng/mL) ([2]; Day 1, after administration of 40 mg): 1 to 2 h | Time for mean whole blood C trough to reach steady state ([2]; once daily, 5 days a week): about 1 week | Blood-to-plasma ratio, in words ([2]; plasma vs whole blood concentration): high blood-to-plasma ratio | Accumulation from Day 1 to Day 26 (AUC0–24 h, C max, C trough), in words ([2]; whole blood): moderate accumulation | Accumulation ratio (Day 26/Day 1) AUC0–24 h, geometric mean ratio (90% confidence interval) ([2]; whole blood, 20 mg): 1.51 (1.14, 2.01) | Accumulation ratio (Day 26/Day 1) C max, geometric mean ratio (90% confidence interval) ([2]; whole blood, 20 mg): 1.37 (0.959, 1.97) | Accumulation ratio (Day 26/Day 1) C trough, geometric mean ratio (90% confidence interval) ([2]; whole blood, 20 mg): 2.02 (1.61, 2.52) | Accumulation ratio (Day 26/Day 1) AUC0–24 h, geometric mean ratio (90% confidence interval) ([2]; whole blood, 40 mg): 1.44 (1.05, 1.99) | Accumulation ratio (Day 26/Day 1) C max, geometric mean ratio (90% confidence interval) ([2]; whole blood, 40 mg): 1.01 (0.674, 1.50) | Accumulation ratio (Day 26/Day 1) C trough, geometric mean ratio (90% confidence interval) ([2]; whole blood, 40 mg): 1.76 (1.37, 2.25) | Lag time for systemic absorption ([2]; whole blood, Day 1, 20 and 40 mg): 1 to 4 h | Time at which C max was reached ([2]; whole blood, Days 1 and 26): approximately 4 h | Number of patients achieving a partial response ([3]; 13 patients, NSCLC and angiosarcoma): Two patients | Number of patients with stable disease for ≥16 weeks ([3]; 13 patients, one thymic cancer, four soft tissue sarcomas): five patients | Duration of stable disease ([3]; Patient 1, Osteosarcoma, 20 mg): 3.7 weeks | Duration of stable disease ([3]; Patient 3, Thymic cancer, 20 mg): 16.3 weeks | Duration of stable disease ([3]; Patient 5, Liposarcoma, 20 mg): 16.1 weeks | Duration of stable disease ([3]; Patient 6, NSCLC (adenocarcinoma), 20 mg): 4.0 weeks | Duration of stable disease ([3]; Patient 7, NSCLC (adenocarcinoma), 20 mg): 4.0 weeks | Duration of stable disease ([3]; Patient 8, Osteosarcoma, 40 mg): 4.0 weeks | Duration of stable disease ([3]; Patient 9, Liposarcoma, 40 mg): 17.3 weeks | Duration of stable disease ([3]; Patient 10, Leiomyosarcoma, 40 mg): 16.3 weeks | Duration of stable disease ([3]; Patient 11, Leiomyosarcoma, 40 mg): 17.1 weeks | Longest tumor diameter on CT ([3]; Patient 13, Day 28, baseline 42 mm): 21 mm | Time until the response ([3]; both patients with partial response): 28 days | DLTs ([4]; 40 mg daily, five times a week, non-Japanese patients ref 17): stomatitis and fatigue | Maximum tolerated dose (MTD) ([4]; daily regimen): 10 mg | Maximum tolerated dose (MTD) ([4]; once daily, five-times-a-week regimen): 40 mg | Hazard ratio for progression-free survival vs placebo (sarcoma): 0.72 | Effect on mTOR activity, in words (mTOR): inhibited mTOR activity | Antiproliferative activity, in words (human tumor cell lines): antiproliferative activity against a broad range of human tumor cell lines
